Where “and” joins values, the source holds several entries; their conditions need not be identical. Equal entries are not always repeated. One block for each molecule: values may come before it. Calls of active or inactive are those of the source. The calls are words filed in the database; no cut-off is given here.
Assays:
Rattus norvegicus [1] = test: Tested for in vivo inhibition of galactitol accumulation in the lens of galactose-fed rats at the dose of 50.5 (mg/kg/day); type: functional, Lens of camera-type eye
[2] = target: Aldo-keto reductase family 1 member B1 (Bos taurus) (UniProt P16116); test: Inhibition of aldose reductase activity in partially purified bovine lens preparation at 10e-5 M
Method in brief: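 Partially purified bovine lens aldose reductase. Reduction of DL-glyceraldehyde substrate followed spectrophotometrically. Activity expressed as average inhibition at the tested concentrations, 1×10^-5, 1×10^-6, 1×10^-7 and 4×10^-6 M as printed; IC50 in M where given.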

Rattus norvegicus [3] = test: Tested for in vivo inhibition of galactitol accumulation in the sciatic nerve of galactose-fed rats at the dose of 50.5 (mg/kg/day); type: functional
Method in brief: (§1)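 Rats fed a 20% galactose diet for 4 days, with test compound given in the diet at the stated daily dose (mg/kg/day). Read-out is inhibition of galactitol (polyol) accumulation in sciatic nerve. Values are % inhibition, mean ± SEM of six animals; p < 0.01 unless marked (some p < 0.05). NS = no significant inhibition of polyol accumulation. Tolrestat was the reference standard.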

Rattus norvegicus [4] = test: Tested for in vivo inhibition of galactitol accumulation in the lens of galactose-fed rats at the dose of 25.4 (mg/kg/day); NS=Not significant; type: functional, organism-based; conditions: Lens of camera-type eye
Rattus norvegicus [5] = test: Tested for in vivo inhibition of galactitol accumulation in the sciatic nerve of galactose-fed rats at the dose of 25.4 (mg/kg/day); type: functional
Method in brief: (§2)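 Rats were given a 20% galactose diet for 4 days, with the test compound administered in the diet. Sciatic nerve galactitol accumulation was measured, and activity is given as % inhibition at the stated daily dose (mg/kg/day). Values are mean ± SEM, n = 6 animals; p < 0.01 unless indicated. NS means no significant inhibition of polyol accumulation.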

Rattus norvegicus [6] = test: Tested for in vivo inhibition of galactitol accumulation in the sciatic nerve of galactose-fed rats at the dose of 48.8 (mg/kg/day); type: functional; method in brief: as §1
Rattus norvegicus [7] = test: Tested for in vivo inhibition of galactitol accumulation in the sciatic nerve of galactose-fed rats at the dose of 96.6 (mg/kg/day); type: functional; method in brief: as §1
Rattus norvegicus [8] = test: Tested for in vivo inhibition of galactitol accumulation in the lens of galactose-fed rats at the dose of 48.8 (mg/kg/day); NS=Not significant; type: functional, organism-based; conditions: Lens of camera-type eye
Rattus norvegicus [9] = test: Tested for in vivo inhibition of galactitol accumulation in the lens of galactose-fed rats at the dose of 96.6 (mg/kg/day); NS=Not significant; type: functional, organism-based; conditions: Lens of camera-type eye
Method in brief: (§3)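 Galactosemic rats were fed 20% galactose for 4 days, with the compound mixed into the diet. […] galactitol accumulation was measured, and activity is given as % inhibition at the stated daily dose (mg/kg/day). Values are mean ± SEM of six animals; p < 0.01 unless indicated. NS means no significant inhibition of polyol accumulation.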

Rattus norvegicus [10] = test: Tested for in vivo inhibition of galactitol accumulation in the lens of galactose-fed rats at the dose of 24.4 (mg/kg/day); NS=Not significant; type: functional, organism-based; conditions: Lens of camera-type eye
Rattus norvegicus [11] = test: Tested for in vivo inhibition of galactitol accumulation in the sciatic nerve of galactose-fed rats at the dose of 24.4 (mg/kg/day); type: functional; method in brief: as §2
Rattus norvegicus [12] = test: Tested for in vivo inhibition of galactitol accumulation in the sciatic nerve of galactose-fed rats at the dose of 56.1 (mg/kg/day); type: functional; method in brief: as §1
Rattus norvegicus [13] = test: Tested for in vivo inhibition of galactitol accumulation in the lens of galactose-fed rats at the dose of 56.1 (mg/kg/day); type: functional, Lens of camera-type eye; method in brief: as §3
Rattus norvegicus [14] = test: Tested for in vivo inhibition of galactitol accumulation in the sciatic nerve of galactose-fed rats at the dose of 0.5 (mg/kg/day); type: functional; method in brief: as §2
Rattus norvegicus [15] = test: Tested for in vivo inhibition of galactitol accumulation in the sciatic nerve of galactose-fed rats at the dose of 0.9 (mg/kg/day); type: functional; method in brief: as §2
Rattus norvegicus [16] = test: Tested for in vivo inhibition of galactitol accumulation in the lens of galactose-fed rats at the dose of 57.2 (mg/kg/day); type: functional, Lens of camera-type eye; method in brief: as §3
Rattus norvegicus [17] = test: Tested for in vivo inhibition of galactitol accumulation in the sciatic nerve of galactose-fed rats at the dose of 57.2 (mg/kg/day); type: functional; method in brief: as §1
Rattus norvegicus [18] = test: Tested for in vivo inhibition of galactitol accumulation in the sciatic nerve of galactose-fed rats at the dose of 49 (mg/kg/day); type: functional; method in brief: as §1
Rattus norvegicus [19] = test: Tested for in vivo inhibition of galactitol accumulation in the lens of galactose-fed rats at the dose of 10.5 (mg/kg/day); NS=Not significant; type: functional, organism-based; conditions: Lens of camera-type eye
Rattus norvegicus [20] = test: Tested for in vivo inhibition of galactitol accumulation in the lens of galactose-fed rats at the dose of 49 (mg/kg/day); type: functional, Lens of camera-type eye
Rattus norvegicus [21] = test: Tested for in vivo inhibition of galactitol accumulation in the sciatic nerve of galactose-fed rats at the dose of 47 (mg/kg/day); type: functional; method in brief: as §2
Rattus norvegicus [22] = test: Tested for in vivo inhibition of galactitol accumulation in the lens of galactose-fed rats at the dose of 47 (mg/kg/day); NS=Not significant; type: functional, organism-based; conditions: Lens of camera-type eye
Rattus norvegicus [23] = test: Tested for in vivo inhibition of galactitol accumulation in the lens of galactose-fed rats at the dose of 86.1 (mg/kg/day); type: functional, Lens of camera-type eye; method in brief: as §3
Rattus norvegicus [24] = test: Tested for in vivo inhibition of galactitol accumulation in the sciatic nerve of galactose-fed rats at the dose of 25 (mg/kg/day); type: functional; method in brief: as §2
Rattus norvegicus [25] = test: Tested for in vivo inhibition of galactitol accumulation in the lens of galactose-fed rats at the dose of 25 (mg/kg/day); type: functional, Lens of camera-type eye

inhibition [2]: inactive
Structure (SMILES): NN1C(=O)CC2(C1=O)C(=O)N(Cc1ccc(Br)cc1F)C(=O)c1ccc(F)cc12 (configuration not stated)
Inhibition (Rattus norvegicus [1]): 54%
Inhibition (Rattus norvegicus [3]): 75%

Structure (SMILES): COC(=O)NC(=O)CC1C(=O)N(Cc2ccc(Br)cc2F)C(=O)c2cc(OC)ccc21 (configuration not stated)
inhibition (Rattus norvegicus [4]): inactive
Inhibition (Rattus norvegicus [5]): 68%

inhibition [2]: 95%
Structure (SMILES): COC(=O)NC(=O)CC1C(=O)N(Cc2nc3cc(C(F)(F)F)ccc3s2)C(=O)c2ccccc21 (configuration not stated)
Inhibition (Rattus norvegicus [6]): 61%
Inhibition (Rattus norvegicus [7]): 73%
NS (Rattus norvegicus [8]): inactive
inhibition (Rattus norvegicus [9]): inactive

inhibition [2]: 82%
Structure (SMILES): COC(=O)NC(=O)CC1C(=O)N(C)C(=O)c2ccc(Br)cc21 (configuration not stated)
inhibition (Rattus norvegicus [10]): inactive
Inhibition (Rattus norvegicus [11]): 68%

inhibition [2]: inactive
Structure (SMILES): NN1C(=O)CC2(C1=O)C(=O)N(Cc1ccc(Br)cc1F)C(=O)c1ccccc12 (configuration not stated)
Inhibition (Rattus norvegicus [12]): 72%
Inhibition (Rattus norvegicus [13]): 82%

inhibition [2]: inactive
Structure (SMILES): CCN1C(=O)CC2(C1=O)C(=O)N(Cc1ccc(Br)cc1F)C(=O)c1ccccc12 (configuration not stated)
Inhibition (Rattus norvegicus [14]): 37%
Inhibition (Rattus norvegicus [15]): 65%

inhibition [2]: inactive
Structure (SMILES): CC(=O)NN1C(=O)CC2(C(=O)N(Cc3ccc(Br)cc3F)C(=O)c3ccccc32)C1=O (configuration not stated)
Inhibition (Rattus norvegicus [16]): 25%
Inhibition (Rattus norvegicus [17]): 73%

Structure (SMILES): CN1C(=O)c2ccc(Cl)cc2C2(CC(=O)N2)C1=O (configuration not stated)
Inhibition (Rattus norvegicus [18]): 87%
inhibition (Rattus norvegicus [19]): inactive
Inhibition (Rattus norvegicus [20]): 66%

inhibition [2]: 71%
Structure (SMILES): COC(=O)NC(=O)CC1C(=O)N(C)C(=O)c2ccc(F)cc21 (configuration not stated)
Inhibition (Rattus norvegicus [21]): 58%
inhibition (Rattus norvegicus [22]): inactive

inhibition [2]: 65%
Structure (SMILES): COC(=O)NC(=O)CC1C(=O)N(C)C(=O)c2ccc(Cl)cc21 (configuration not stated)
Inhibition (Rattus norvegicus [23]): 54% and 81%
Inhibition (Rattus norvegicus [24]): 53%
Inhibition (Rattus norvegicus [25]): 24%
